How the values were obtained:
[1] = Inhibition of murine p100/p85 PI3-K (phosphatidylinositol 3-kinase); set-up: species or system Mus musculus
MCF7 = assay: Tested in vitro for their inhibitory activity against MCF-7(breast) cell line; assay type: functional, cell-based; settings: Homo sapiens
Outline: (§1)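 Cells were seeded at 30 000 per well in DMEM with 10% FBS, and drugs were added 16 h later. Growth continued for 3 days in DMEM/10% FBS with or without a range of drug concentrations. Cells were then counted on a hemocytometer to give growth-inhibition IC50.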

[2] = biological target: Serine/threonine-protein kinase AKT (Homo sapiens, UniProt P31751+Q9Y243+P31749); assay: Inhibition of Akt (proto-oncogenic serine/threonine PKB) kinase; assay type: protein assay
HT-29 = assay: Tested in vitro for their inhibitory activity against HT-29 (colon) cell line; assay type: functional, cell-based; settings: Homo sapiens; outline: as §1
HeLa = assay: Tested in vitro for their inhibitory activity against Hela(cervical) cell line; assay type: functional, cell-based; settings: Homo sapiens; outline: as §1
PC-3 = assay: Tested in vitro for their inhibitory activity against PC-3(prostate) cell line.; assay type: functional, cell-based; settings: Homo sapiens; outline: as §1

SMILES | IC50 [1] [µM] | IC50 (MCF7) [µM] | IC50 [2] [µM] | IC50 (HT-29) [µM] | IC50 (HeLa) [µM] | IC50 (PC-3) [µM]
CCCCCCCCCCCCCCCCCCOC[C@H](COC(=O)O[C@H]1[C@@H](O)[C@@H](O)[C@H](O)C[C@H]1O)OC | 15.5 | 12 | 12.5 | 2.5 | 30 | 7
CCCCCCCCCCCCCCCCCCOC[C@H](COP(=O)(O)O[C@H]1[C@@H](O)[C@@H](O)[C@H](O)C[C@H]1O)OC | 14.8 | 7.2 | – | – | 7 | –
CCCCCCCCCCCCCCCCCCOC[C@H](COC(=O)O[C@@H]1[C@H](O)[C@@H](CO)[C@@H](O)[C@H](O)[C@@H]1O)OC | 21.3 | 12.5 | 32 | 12 | > 20 | 10

Further compounds by falling IC50 [1], results first:

IC50 [1] [µM] | IC50 (MCF7) [µM] | IC50 [2] [µM] | IC50 (HT-29) [µM] | IC50 (HeLa) [µM] | IC50 (PC-3) [µM] | SMILES
83 | 1.2 | 5 | 10 | 2.5 | 2 | CCCCCCCCCCCCCCCCCCOC[C@H](COC(=O)O[C@@H]1[C@H](O)[C@H](CO)[C@@H](O)[C@H](O)[C@@H]1O)OC
31 | 5 | 7.8 | 4.5 | 1 | 4 | CCCCCCCCCCCCCCCCCCOC[C@H](COP(=O)(O)O[C@@H]1[C@H](O)[C@H](CO)[C@@H](O)[C@H](O)[C@@H]1O)OC
18.5 | 2 | 9.1 | 7.5 | 7.5 | 2 | CCCCCCCCCCCCCCCCCCOC[C@H](COP(=O)(O)O[C@@H]1[C@H](O)[C@@H](CO)[C@@H](O)[C@H](O)[C@@H]1O)OC
